Experimental data as given in ChEMBL document CHEMBL1687928, “Discovery, optimization, and pharmacological characterization of novel heteroaroylphenylureas antagonists of C-C chemokine ligand 2 function” (J Med Chem, 2011).
Activity calls are given as the source filed them. No cut-off for these calls is given here.

Experiments:
CYP2C19 [1] = biological target: T1, CYP2C19 (Homo sapiens, UniProt P33261); test: Inhibition of CYP2C19 at 100 uM; type: ADME
CYP1A2 [2] = biological target: T2, CYP1A2 (Homo sapiens, UniProt P05177); test: Inhibition of CYP1A2 at 1 uM; type: ADME
T2 sequence (P05177 whole entry): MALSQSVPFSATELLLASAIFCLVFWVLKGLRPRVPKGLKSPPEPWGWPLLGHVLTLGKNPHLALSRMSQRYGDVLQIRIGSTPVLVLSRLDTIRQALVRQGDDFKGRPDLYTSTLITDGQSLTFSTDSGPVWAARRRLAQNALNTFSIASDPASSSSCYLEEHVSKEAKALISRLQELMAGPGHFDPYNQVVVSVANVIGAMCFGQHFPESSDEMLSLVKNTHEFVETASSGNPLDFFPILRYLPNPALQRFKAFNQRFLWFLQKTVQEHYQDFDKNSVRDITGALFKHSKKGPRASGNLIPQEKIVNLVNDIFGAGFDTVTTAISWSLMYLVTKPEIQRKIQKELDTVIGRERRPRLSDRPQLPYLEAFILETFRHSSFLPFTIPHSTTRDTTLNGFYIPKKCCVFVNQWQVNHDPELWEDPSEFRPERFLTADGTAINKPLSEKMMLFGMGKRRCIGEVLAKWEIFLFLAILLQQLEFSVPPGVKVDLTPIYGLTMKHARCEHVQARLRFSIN

Rattus norvegicus [3] = test: Inhibition of bone resorption in joints of collagen-induced arthritis Lewis rat model at 30 mg/kg, po BID for 28 days; type: functional, organism-based; parameters: dose 30 mg/kg
How it was run: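 Female Lewis SPF rats, 6 weeks old (n = 8/group). CIA was induced on day 0 by intradermal injection at the tail base of 900 μg bovine type II collagen in Freund's complete adjuvant, with a 450 μg boost on day 7. Compound in 5% gum arabic was given by gavage b.i.d. for 28 days from day 0. Hind-paw radiographs were taken on day 29 and scored blind from 0 to 4, averaging both legs. Two-tailed t test.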

Mus musculus [4] = test: Antiinflammatory activity in complete Freund's adjuvant-induced C57BL/6 mouse assessed as delay in autoimmune encephalomyelitis disease progression at 30 mg/kg, po BID; type: functional
How it was run: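 MOG33-55 peptide emulsion given subcutaneously to C57BL/6 mice, with intravenous pertussis vaccine (350 ng) right after and again 48 h later. Compound dissolved at 4 mg/mL in 3% aqueous Tween 80 (stored at 4 C), or water as vehicle, given orally b.i.d. from the day of immunization (day 0). Mice monitored daily for disease onset and clinical score (0–5 scale).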

Mus musculus [5] = test: Toxicity in ICR mouse at 100 mg/kg, po administered as single dose; type: organism-based; parameters: dose 100 mg/kg, route oral; details: in vivo
[6] = AUC (0 to 24 hrs) in rat at 5 mg/kg, iv; type: ADME, organism-based; parameters: time < 24 hr, dose 5 mg/kg, route intravenous; details: plasma
[7] = Volume of distribution at steady state in rat at 5 mg/kg, iv; type: ADME, organism-based; parameters: dose 5 mg/kg, route intravenous; details: in vivo, read-out: Vdss
How it was run: (§1)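 Rats, not fasted, received a single intravenous or oral dose.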

Mus musculus [8] = test: Toxicity in ICR mouse assessed as increase in ALT level at 300 mg/kg, po QD for 14 days; type: organism-based; parameters: dose 300 mg/kg, route oral; details: in vivo, 336 h
How it was run: (§2)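 Repeated-dose study in 6-week-old male ICR mice. Vehicle or 30, 100 or 300 mg/kg was given orally once daily for 14 days. Survival, behavior, body weight and liver enzymes (AST, ALT) were monitored.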

CYP2C19 [9] = biological target: T1, CYP2C19; test: Inhibition of CYP2C19 at 1 uM; type: ADME
Mus musculus [10] = species on record: Mus musculus; test: Antiinflammatory activity in Freund's adjuvant-induced C57BL/6 mouse assessed as decrease in inflammatory cell infiltrates in brain; type: functional, organism-based
How it was run: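 C57BL/6 mice were immunized s.c. with a MOG33-55 peptide emulsion and given pertussis vaccine (350 ng i.v.) right away and again 48 h later. From day 0, compound in 3% aqueous Tween 80 (4 mg/mL) or water was dosed orally b.i.d. Tissue cellular infiltrate was scored 0–5, from few small perivascular/meningeal infiltrates up to very large extensive infiltrate.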

CYP3A4 [11] = biological target: T3, CYP3A4 (Homo sapiens, UniProt P08684); test: Inhibition of CYP3A4 at 1 uM; type: ADME
T3 sequence (P08684 whole entry): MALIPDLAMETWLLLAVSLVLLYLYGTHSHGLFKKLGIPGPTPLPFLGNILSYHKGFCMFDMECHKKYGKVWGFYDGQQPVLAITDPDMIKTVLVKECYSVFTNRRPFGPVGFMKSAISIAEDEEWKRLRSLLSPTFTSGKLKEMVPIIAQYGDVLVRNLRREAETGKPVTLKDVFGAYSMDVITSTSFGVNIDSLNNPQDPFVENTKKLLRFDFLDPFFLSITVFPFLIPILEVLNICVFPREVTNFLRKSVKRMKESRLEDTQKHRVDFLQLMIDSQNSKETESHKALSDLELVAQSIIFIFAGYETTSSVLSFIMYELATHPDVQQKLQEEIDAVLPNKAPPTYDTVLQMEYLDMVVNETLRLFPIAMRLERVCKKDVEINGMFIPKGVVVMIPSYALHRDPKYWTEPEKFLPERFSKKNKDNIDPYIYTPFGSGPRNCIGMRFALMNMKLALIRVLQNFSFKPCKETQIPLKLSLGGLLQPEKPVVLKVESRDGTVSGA

CYP2D6 [12] = biological target: T4, CYP2D6 (Homo sapiens, UniProt P10635); test: Inhibition of CYP2D6 at 1 uM; type: ADME
T4 sequence (P10635 whole entry): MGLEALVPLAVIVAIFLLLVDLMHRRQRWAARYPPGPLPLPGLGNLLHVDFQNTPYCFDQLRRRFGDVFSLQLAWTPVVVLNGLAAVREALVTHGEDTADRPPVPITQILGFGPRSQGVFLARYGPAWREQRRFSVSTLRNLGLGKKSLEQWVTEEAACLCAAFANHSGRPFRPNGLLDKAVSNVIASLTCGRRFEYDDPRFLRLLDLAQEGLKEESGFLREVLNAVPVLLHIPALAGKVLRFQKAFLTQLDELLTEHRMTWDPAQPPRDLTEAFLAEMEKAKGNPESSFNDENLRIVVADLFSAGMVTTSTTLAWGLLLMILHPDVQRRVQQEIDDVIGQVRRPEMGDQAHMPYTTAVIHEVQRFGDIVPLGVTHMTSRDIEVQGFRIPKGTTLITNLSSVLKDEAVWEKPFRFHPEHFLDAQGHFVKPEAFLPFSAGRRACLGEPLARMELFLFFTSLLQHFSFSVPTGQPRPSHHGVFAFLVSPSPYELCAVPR

[13] = Cmax in rat at 100 mg/kg, po; type: ADME, organism-based; parameters: dose 100 mg/kg, route oral; details: in vivo
Mus musculus [14] = test: Toxicity in ICR mouse at 100 mg/kg, po QD for 14 days; type: organism-based; parameters: dose 100 mg/kg, route oral; details: in vivo, 336 h; how it was run: as §2
[15] = Cmax in rat at 5 mg/kg, po; type: ADME, organism-based; parameters: dose 5 mg/kg, route oral; details: in vivo
[16] = AUC (0 to 24 hrs) in rat at 100 mg/kg, po; type: ADME, organism-based; parameters: time < 24 hr, dose 100 mg/kg, route oral; details: plasma
Rattus norvegicus [17] = test: Drug uptake in collagen-induced Lewis rat bone marrow at 2 to 30 mg/kg, po measured 5 hrs post last dose; type: functional, organism-based
How it was run: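 In the rat collagen-induced arthritis study (oral b.i.d. dosing for 28 days), compound concentration was measured in plasma, tarsal homogenates and thigh-bone marrow. Samples were taken 5 h after the last dose on day 28.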

Mus musculus [18] = test: Immunosuppressive activity in delayed-type hypersensitivity po dosed […] ICR mouse assessed as inhibition of sheep RBC-induced foot-pad swelling administered 1 hr prior and 2 hr after SRBC challenge measured on day 5 by Plethysmometer; type: functional, organism-based
[19] = AUC (0 to 24 hrs) in rat at 30 mg/kg, po; type: ADME, organism-based; parameters: time < 24 hr, dose 30 mg/kg, route oral; details: plasma
CYP3A4 [20] = biological target: T3, CYP3A4; test: Inhibition of CYP3A4 at 100 uM; type: ADME
CYP2D6 [21] = biological target: T4, CYP2D6; test: Inhibition of CYP2D6 at 100 uM; type: ADME
CYP1A2 [22] = biological target: T2, CYP1A2; test: Inhibition of CYP1A2 at 100 uM; type: ADME
[23] = Aqueous solubility of the compound at pH 1.2; type: physicochemical
Rattus norvegicus [24] = test: Oral bioavailability in rat at 5 mg/kg, po; type: ADME, organism-based; details: in vivo; how it was run: as §1

T1 sequence (P33261 whole entry): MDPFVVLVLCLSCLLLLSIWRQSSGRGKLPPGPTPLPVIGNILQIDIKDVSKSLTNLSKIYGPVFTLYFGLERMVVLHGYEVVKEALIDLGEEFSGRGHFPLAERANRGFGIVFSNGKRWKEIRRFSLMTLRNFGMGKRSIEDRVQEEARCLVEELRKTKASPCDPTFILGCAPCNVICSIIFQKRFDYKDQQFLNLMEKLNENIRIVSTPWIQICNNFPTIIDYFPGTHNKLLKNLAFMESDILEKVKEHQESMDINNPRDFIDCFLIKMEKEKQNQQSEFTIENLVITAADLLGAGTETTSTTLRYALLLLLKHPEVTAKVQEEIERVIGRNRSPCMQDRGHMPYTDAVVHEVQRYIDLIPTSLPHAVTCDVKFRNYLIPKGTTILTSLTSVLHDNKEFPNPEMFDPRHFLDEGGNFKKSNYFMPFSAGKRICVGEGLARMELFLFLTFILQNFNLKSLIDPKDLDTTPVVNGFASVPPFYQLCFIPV

With Cc1nn(C)c2nc(N(C)CCN(C)C)c(C(=O)NC(=O)Nc3cccc(OC(C)C)c3)cc12.Cl the inhibition at 100 µM (CYP2C19 [1]) was 34%, the inhibition at 1 µM (CYP1A2 [2]) was -12% and the Activity (Rattus norvegicus [3]) was “Active”. The Activity (Mus musculus [4]) was 32.7 days, the Activity (Mus musculus [5]) was “Non-toxic” and the AUC(0-t) at 24 h [6] was 2690 ng·h/mL. For the same molecule, the Vd [7] was 9.9 L/kg, the Activity (Mus musculus [8]) was “Toxic” and the inhibition at 1 µM (CYP2C19 [9]) was -8%. The Activity (Mus musculus [10]) was “Active”, the inhibition at 1 µM (CYP3A4 [11]) was 4% and the inhibition at 1 µM (CYP2D6 [12]) was -5%. The Cmax [13] was 927 ng/mL, the Activity (Mus musculus [14]) was “Non-toxic” and the Cmax [15] was 129 ng/mL. For the same molecule, the AUC(0-t) at 24 h [16] was 15100 ng·h/mL, the Drug uptake (Rattus norvegicus [17]) was “Active” and the Activity (Mus musculus [18]) was “Active”. It also gave an AUC(0-t) at 24 h [19] of 5570 ng·h/mL, an inhibition at 100 µM (CYP3A4 [20]) of 49% and an inhibition at 100 µM (CYP2D6 [21]) of 73%. For the same molecule, the inhibition at 100 µM (CYP1A2 [22]) was -2%, the solubility [23] was 31.3 µg/mL and the F (Rattus norvegicus [24]) was 60%.
